Assay results reported in ChEMBL document CHEMBL1649392, “Synthesis of substituted 3-amino-N-phenyl-1H-indazole-1-carboxamides endowed with antiproliferative activity” (Eur J Med Chem, 2011).
Activity calls are given as the source filed them.

How the values were obtained:
[1] = test system: SF-539; assay: Antiproliferative activity against human SF539 cells after 48 hrs by sulforhodamine B assay; format: functional; details: SF-539, 48 h
Summary of the method: (§1)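 NCI 60-cell-line panel covering nine cancer types (leukemia, non-small cell lung, colon, CNS, melanoma, ovarian, renal, prostate, breast). Compounds were first tested at a single dose, then in a five-dose screen (series starting 0.01, 0.1 …) if they met NCI threshold criteria. Reported per line: GI50 (molar concentration inhibiting 50% net growth), TGI (total growth inhibition) and LC50 (50% net cell death).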

[2] = test system: MCF7; assay: Antiproliferative activity against human MCF7 cells after 48 hrs by sulforhodamine B assay; format: functional; details: MCF7, 48 h; summary of the method: as §1
[3] = test system: UACC-62; assay: Antiproliferative activity against human UACC62 cells after 48 hrs by sulforhodamine B assay; format: functional; details: UACC-62, 48 h
Summary of the method: (§2)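 NCI 60-cell-line panel screen: single dose 10 µM first, then 5-dose testing (0.01, 0.1, … molar series). For each line, GI50 is the molar concentration giving 50% inhibition of net cell growth, TGI gives total inhibition of net growth, and LC50 gives 50% net cell death. Method follows the NCI DTP protocol.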

[4] = test system: TK-10; assay: Antiproliferative activity against human TK10 cells after 48 hrs by sulforhodamine B assay; format: functional; details: TK-10, 48 h; summary of the method: as §2
[5] = test system: BT-549; assay: Antiproliferative activity against human BT549 cells after 48 hrs by sulforhodamine B assay; format: functional; details: BT-549, 48 h; summary of the method: as §1
[6] = test system: IGROV-1; assay: Antiproliferative activity against human IGROV1 cells after 48 hrs by sulforhodamine B assay; format: functional; details: IGROV-1, 48 h; summary of the method: as §1
[7] = test system: HL-60(TB); assay: Antiproliferative activity against human HL-60(TB) cells after 48 hrs by sulforhodamine B assay; format: functional; details: HL-60, 48 h
Summary of the method: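 Tested by the National Cancer Institute in its full tumour cell panel covering nine cancer types, including leukemia. Compounds were first screened at a single dose. Those passing the preset inhibition threshold then went to a 5-dose screen. GI50 is the molar concentration giving 50% inhibition of net cell growth; TGI and LC50 were also derived.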

[8] = test system: HOP-62; assay: Antiproliferative activity against human HOP62 cells after 48 hrs by sulforhodamine B assay; format: functional; details: HOP-62, 48 h; summary of the method: as §1
[9] = Antiproliferative activity against human Hs 578T cells after 48 hrs by sulforhodamine B assay; format: functional; summary of the method: as §1
[10] = test system: SK-MEL-28; assay: Antiproliferative activity against human SK-MEL-28 cells after 48 hrs by sulforhodamine B assay; format: functional; details: SK-MEL-28, 48 h; summary of the method: as §1
[11] = test system: SK-MEL-5; assay: Antiproliferative activity against human SK-MEL-5 cells after 48 hrs by sulforhodamine B assay; format: functional; details: SK-MEL-5, 48 h; summary of the method: as §1
[12] = test system: NCI/ADR-RES; assay: Antiproliferative activity against human NCI/ADR-RES cells after 48 hrs by sulforhodamine B assay; format: functional; summary of the method: as §1
[13] = test system: A549; assay: Antiproliferative activity against human A549 cells after 48 hrs by sulforhodamine B assay; format: functional; details: A549, 48 h; summary of the method: as §1
[14] = test system: T47D; assay: Antiproliferative activity against human T47D cells after 48 hrs by sulforhodamine B assay; format: functional; summary of the method: as §2
[15] = test system: K562; assay: Induction of cell cycle arrest in human K562 cells assessed as decrease in accumulation at G2/M phase at 40 uM after 24 hrs by flow cytometric analysis; format: functional, cell-based
Summary of the method: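 K562 myeloblastic leukemia cells cultured 24 h with compound at 20, 40 or 60 µM, or untreated. Cells washed in ice-cold PBS and resuspended at 10⁶/mL in hypotonic propidium iodide (50 µg/mL) with 0.03% Nonidet P-40 in 0.1% sodium citrate. After 30 min, DNA content read by flow cytometry; sub-G0/G1, G0/G1, S and G2/M fractions scored.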

[16] = test system: NCI-H460; assay: Antiproliferative activity against human NCI-H460 cells after 48 hrs by sulforhodamine B assay; format: functional; details: NCI-H460, 48 h; summary of the method: as §1
[17] = test system: MDA-MB-435; assay: Antiproliferative activity against human MDA-MB-435 cells after 48 hrs by sulforhodamine B assay; format: functional; details: MDA-MB-435, 48 h; summary of the method: as §1
[18] = test system: MDA-MB-231; assay: Antiproliferative activity against human MDA-MB-231 cells after 48 hrs by sulforhodamine B assay; format: functional; details: MDA-MB-231, 48 h; summary of the method: as §1
[19] = test system: EKVX; assay: Antiproliferative activity against human EKVX cells after 48 hrs by sulforhodamine B assay; format: functional; summary of the method: as §1
[20] = test system: HT-29; assay: Antiproliferative activity against human HT-29 cells after 48 hrs by sulforhodamine B assay; format: functional; details: HT-29, 48 h; summary of the method: as §1
[21] = test system: 786-0; assay: Antiproliferative activity against human 786-0 cells after 48 hrs by sulforhodamine B assay; format: functional; details: 786-0, 48 h; summary of the method: as §1
[22] = test system: SW-620; assay: Antiproliferative activity against human SW620 cells after 48 hrs by sulforhodamine B assay; format: functional; details: SW-620, 48 h; summary of the method: as §2
[23] = test system: SF-295; assay: Antiproliferative activity against human SF295 cells after 48 hrs by sulforhodamine B assay; format: functional; details: SF-295, 48 h; summary of the method: as §1
[24] = test system: CCRF-CEM; assay: Antiproliferative activity against human CCRF-CEM cells after 48 hrs by sulforhodamine B assay; format: functional; summary of the method: as §1
[25] = test system: U-251; assay: Antiproliferative activity against human U251 cells after 48 hrs by sulforhodamine B assay; format: functional; details: U-251, 48 h; summary of the method: as §2
[26] = test system: PC-3; assay: Antiproliferative activity against human PC3 cells after 48 hrs by sulforhodamine B assay; format: functional; details: PC-3, 48 h; summary of the method: as §1
[27] = test system: LOX IMVI; assay: Antiproliferative activity against human LOXIMVI cells after 48 hrs by sulforhodamine B assay; format: functional; summary of the method: as §1
[28] = test system: DU-145; assay: Antiproliferative activity against human DU145 cells after 48 hrs by sulforhodamine B assay; format: functional; details: DU-145, 48 h; summary of the method: as §1
[29] = read-out: LC50 (the source's name)

## Nc1nn(C(=O)Nc2ccc(Cc3ccccc3)cc2)c2ccc(Cl)cc12
[1]
  GI50: 1.51 µM
  TGI: 11.5 µM
[1]; [29]
  CC50: 38.8 µM
[2]
  GI50: 0.395 µM
  TGI: 18.8 µM
[2]; [29]
  CC50: 84 µM
[3]
  GI50: 0.0412 µM
  TGI: > 100 µM
[3]; [29]
  CC50: > 100 µM
[4]
  GI50: 15.6 µM
  TGI: 38.7 µM
[4]; [29]
  CC50: 96.3 µM
[5]
  GI50: 5.88 µM
  TGI: 44 µM
[5]; [29]
  CC50: > 100 µM
[6]
  GI50: 13.7 µM
  TGI: > 100 µM
[6]; [29]
  CC50: > 100 µM
[7]
  GI50: 2.62 µM
  TGI: 42.1 µM
[7]; [29]
  CC50: > 100 µM
[8]
  GI50: 1.21 µM
  LC50 (concentration causing 50% net cell death): 59.7 µM
  TGI: 16.4 µM
[9]
  GI50: 13.3 µM
  TGI: 41.7 µM
[9]; [29]
  CC50: > 100 µM
[10]
  GI50: 18.5 µM
  TGI: > 100 µM
[10]; [29]
  CC50: > 100 µM
[11]
  GI50: 0.283 µM
  TGI: 21.1 µM
[11]; [29]
  CC50: 80.2 µM
[12]
  GI50: 11 µM
  TGI: 39.1 µM
[12]; [29]
  CC50: > 100 µM
[13]
  GI50: 2.52 µM
  TGI: > 100 µM
[13]; [29]
  CC50: > 100 µM
[14]
  GI50: 0.0741 µM
  LC50 (concentration giving 50% net cell death): > 100 µM
  TGI: 27.6 µM
[15]
  Activity: Active
[16]
  GI50: 0.0645 µM
  TGI: 14.7 µM
[16]; [29]
  CC50: 60.6 µM
[17]
  GI50: 0.0813 µM
  TGI: > 100 µM
[17]; [29]
  CC50: > 100 µM
[18]
  GI50: 5.33 µM
  TGI: 37.6 µM
[18]; [29]
  CC50: > 100 µM
[19]
  GI50: 3.19 µM
  TGI: 97.6 µM
[19]; [29]
  CC50: > 100 µM
[20]
  GI50: 1.15 µM
  LC50 (concentration giving 50% net cell death): 79.1 µM
  TGI: 24 µM
[21]
  GI50: 3.92 µM
  TGI: 28.2 µM
[21]; [29]
  CC50: 94.4 µM
[22]
  GI50: 0.0565 µM
  TGI: 76.5 µM
[22]; [29]
  CC50: > 100 µM
[23]
  GI50: 0.0515 µM
  LC50: > 100 µM
  TGI: 24.2 µM
[24]
  GI50: 1.23 µM
  LC50 (concentration causing 50% net cell death): > 100 µM
  TGI: 34.4 µM
[25]
  GI50: 12.5 µM
  LC50 (concentration giving 50% net cell death): 58.4 µM
  TGI: 27 µM
[26]
  GI50: 2.9 µM
  TGI: 44.3 µM
[26]; [29]
  CC50: > 100 µM
[27]
  GI50: 0.0503 µM
  LC50 (concentration causing 50% net cell death): 53.2 µM
  TGI: 18.4 µM
[28]
  GI50: 10.4 µM
  TGI: 28.9 µM
[28]; [29]
  CC50: 80 µM
